Measurements taken from PMC12335033 (BMC Oral Health, 2025).
Where a SMILES comes first, the peptide text is derived from it.

B1: MDP-3DSS (peptide)
peptide: CPKESCNLFVLKDDSSDSSDSS
B2: CBP1495 (peptide)
peptide: CPKESCNLFVLKD
B3: MDP-a (peptide)
peptide: CDWWSCWLDVLKD

Columns and labels:
rat type I collagen [1] = target: rat type I collagen (Rattus norvegicus, UniProt P02454+P02466); test: SPR affinity of peptides for type I collagen; format: binding; details: for Rmax: SPR, 1:1 binding; for kon: read-out: 1:1 binding ka; for koff: read-out: Kd (dissociation rate constant)
How it was run: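 Rat type I collagen preconcentrated in sodium acetate (pH 5.0) and amine-coupled to a CM5 chip. Peptide in sodium acetate buffer at five concentrations, 30 µL/min; 100 s contact, 80 s dissociation. Regeneration with glycine 2.0 for 30 s. Three cycles, multicycle kinetics; K_D calculated.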

type I collagen = details: isothermal titration calorimetry and enzyme-linked immunosorbent assays; ref [14] (Lei et al.); cited from earlier work
[2] = TEM/SAED/EDS of calcium phosphate; format: physicochemical; details: TEM; 0.1 mM peptide, pH 7.0; control: irregularly shaped aggregates
collagen membrane [3] = test: Calcium ion adsorption by collagen membrane, ICP-MS; details: 0.1 mM peptide, pH 7.0, 37 °C, 7 d, n = 9, p < 0.0001
type I collagen fiber = test: Collagen fiber mineralization, TEM/SAED/EDS; details: 0.1 mM peptide, 7 d; for electron density distribution of collagen fiber (TEM): 3.90 mM CaCl2, 3.83 mM Na2HPO4, pH 7.0, 37 °C; for SAED arc-shaped patterns (hkl) of hydroxyapatite: 37 °C, control one ring (300); for calcium and phosphate distribution (EDS) / fiber mineralization: pH 7.0, 37 °C; for fiber mineralization: TEM
How it was run: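 Type I collagen fibers self-assembled in 50 mM glycine/200 mM KCl (pH 9.2), room temperature, 20 min, on nickel grids at 37 °C for 12 h, then fixed in 0.05% glutaraldehyde for 1 h. Grids immersed at 37 °C for 7 d in 3.90 mM CaCl₂/3.83 mM Na₂HPO₄ (pH 7.0) with 0.1 mM peptide, changed every 24 h. Peptide-free control. Rinsed, ethanol-dehydrated; TEM, SAED, EDS.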

collagen membrane [4] = test: TGA of mineralized collagen membrane; details: 0.1 mM peptide, 37 °C, 7 d; n = 9; p < 0.0001
[5] = Dentin slice remineralization, SEM and tubule plugging rate; set-up: species or system human; details: 0.1 mM peptide 12 h; for plugging rate of dentinal tubules vs control: SEM 3,000×, p < 0.0001; for dentinal tubule diameters (SEM surface) / mineral depth in dentin tubules (SEM cross section) / mineral growth on dentin (SEM surface): then artificial saliva pH 7.0, 2 w
How it was run: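 Human third-molar crown dentin cut to 5 × 5 × 2 mm slices and polished. Etched with 35% phosphoric gel for 30 s, 5.25% NaOCl for 1 min, sonicated 10 min. Soaked in 0.1 mM peptide for 12 h, rinsed, then 2 w in artificial saliva (pH 7.0) refreshed daily. Peptide-free control. SEM of surface and cross-section; plugging rate from open-tubule counts at 3,000×; n = 9; one-way ANOVA with Tukey.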

[6] = Mechanical properties of remineralized dentin; set-up: species or system human; details: compared with MDP-a group; 2 w mineralization
How it was run: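 Nanoindentation of the new mineral layer on dentin slices after 2 w of remineralization, tested alongside sound and etched slices. Conditions: 10 mN force, 10 s loading, 2 s hold, Poisson's ratio 0.28. Five points per sample, nine samples per group. Elastic modulus and microhardness derived from load–displacement curves; one-way ANOVA with Tukey.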

rat type I collagen [7] = target: rat type I collagen (rat, UniProt P02454 152-1207; P02466 86-1125); test: SPR
Chain of rat type I collagen (rat, UniProt P02454 152-1207; P02466 86-1125) (P02454 152-1207, chain 1 of 2): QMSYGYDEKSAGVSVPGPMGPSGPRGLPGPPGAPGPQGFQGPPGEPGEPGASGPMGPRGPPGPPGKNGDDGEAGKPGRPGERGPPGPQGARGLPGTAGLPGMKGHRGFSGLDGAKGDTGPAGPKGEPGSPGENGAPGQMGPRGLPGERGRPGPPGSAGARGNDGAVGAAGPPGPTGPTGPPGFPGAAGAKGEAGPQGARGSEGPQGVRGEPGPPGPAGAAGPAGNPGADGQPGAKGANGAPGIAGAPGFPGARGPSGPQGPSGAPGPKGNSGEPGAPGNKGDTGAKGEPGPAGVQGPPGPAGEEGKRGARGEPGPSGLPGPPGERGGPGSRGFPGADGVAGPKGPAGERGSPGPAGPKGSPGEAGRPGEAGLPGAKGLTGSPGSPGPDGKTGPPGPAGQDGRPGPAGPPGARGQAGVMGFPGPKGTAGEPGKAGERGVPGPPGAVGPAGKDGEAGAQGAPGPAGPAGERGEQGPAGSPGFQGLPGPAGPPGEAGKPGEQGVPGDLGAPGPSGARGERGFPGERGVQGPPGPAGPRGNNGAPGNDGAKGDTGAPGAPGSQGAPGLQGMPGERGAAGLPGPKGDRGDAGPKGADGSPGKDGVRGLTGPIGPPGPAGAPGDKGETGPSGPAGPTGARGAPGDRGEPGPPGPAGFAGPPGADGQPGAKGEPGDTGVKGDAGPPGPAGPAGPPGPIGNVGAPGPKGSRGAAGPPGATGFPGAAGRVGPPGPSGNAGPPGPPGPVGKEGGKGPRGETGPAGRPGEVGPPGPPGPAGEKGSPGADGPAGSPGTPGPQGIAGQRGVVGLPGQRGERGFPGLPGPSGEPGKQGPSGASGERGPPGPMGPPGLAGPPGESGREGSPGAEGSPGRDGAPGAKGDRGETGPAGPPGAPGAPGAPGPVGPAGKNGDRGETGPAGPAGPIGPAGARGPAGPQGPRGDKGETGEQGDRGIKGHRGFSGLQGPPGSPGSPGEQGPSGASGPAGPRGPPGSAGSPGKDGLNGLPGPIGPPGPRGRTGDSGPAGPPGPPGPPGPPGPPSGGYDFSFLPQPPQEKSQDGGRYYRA
Chain of rat type I collagen (rat, UniProt P02454 152-1207; P02466 86-1125) (P02466 86-1125, chain 2 of 2): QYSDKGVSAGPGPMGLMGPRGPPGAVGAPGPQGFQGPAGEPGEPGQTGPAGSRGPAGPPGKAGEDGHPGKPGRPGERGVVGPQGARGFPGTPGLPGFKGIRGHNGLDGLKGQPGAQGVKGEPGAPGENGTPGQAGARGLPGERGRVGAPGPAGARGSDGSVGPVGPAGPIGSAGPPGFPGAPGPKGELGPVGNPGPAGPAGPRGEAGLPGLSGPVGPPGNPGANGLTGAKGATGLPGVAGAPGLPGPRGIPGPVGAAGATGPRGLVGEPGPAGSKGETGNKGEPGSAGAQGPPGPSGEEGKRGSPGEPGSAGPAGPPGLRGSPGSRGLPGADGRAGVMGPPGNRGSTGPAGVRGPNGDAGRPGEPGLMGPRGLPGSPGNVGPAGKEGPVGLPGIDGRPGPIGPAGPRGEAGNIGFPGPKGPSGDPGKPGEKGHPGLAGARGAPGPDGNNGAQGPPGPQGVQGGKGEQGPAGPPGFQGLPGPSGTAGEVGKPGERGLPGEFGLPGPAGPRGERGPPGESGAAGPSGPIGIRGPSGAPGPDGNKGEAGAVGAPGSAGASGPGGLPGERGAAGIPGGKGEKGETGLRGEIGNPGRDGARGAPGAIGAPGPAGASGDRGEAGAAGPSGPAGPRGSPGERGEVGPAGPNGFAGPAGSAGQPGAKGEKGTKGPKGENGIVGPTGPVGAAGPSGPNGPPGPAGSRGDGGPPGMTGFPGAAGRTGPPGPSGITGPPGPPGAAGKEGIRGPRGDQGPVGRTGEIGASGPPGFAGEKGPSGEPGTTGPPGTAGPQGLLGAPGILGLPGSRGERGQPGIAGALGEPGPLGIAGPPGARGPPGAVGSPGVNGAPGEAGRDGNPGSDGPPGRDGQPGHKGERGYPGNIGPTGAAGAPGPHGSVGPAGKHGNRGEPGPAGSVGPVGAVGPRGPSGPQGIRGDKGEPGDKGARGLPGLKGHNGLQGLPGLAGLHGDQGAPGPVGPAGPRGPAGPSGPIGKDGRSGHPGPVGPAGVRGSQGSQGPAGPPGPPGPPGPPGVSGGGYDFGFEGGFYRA

Molecule	Rmax (rat type I collagen [1])	kon (rat type I collagen [1])	koff (rat type I collagen [1])	morphology of particles [2]	electron density distribution of collagen fiber (TEM) (type I collagen fiber)	SAED arc-shaped patterns (hkl) of hydroxyapatite (type I collagen fiber)	calcium and phosphate distribution (EDS) (type I collagen fiber)	fiber mineralization (type I collagen fiber)	plugging rate of dentinal tubules vs control ([5]; artificial saliva 2 w, n = 9)	dentinal tubule diameters (SEM surface) [5]	mineral depth in dentin tubules (SEM cross section) [5]	mineral growth on dentin (SEM surface) [5]	Kd (rat type I collagen [7])	further results
CC(C)C[C@H](NC(=O)[C@H](CC(N)=O)NC(=O)[C@H](CS)NC(=O)[C@H](CO)NC(=O)[C@H](CCC(=O)O)NC(=O)[C@H](CCCCN)NC(=O)[C@@H]1CCCN1C(=O)[C@@H](N)CS)C(=O)N[C@@H](Cc1ccccc1)C(=O)N[C@H](C(=O)N[C@@H](CC(C)C)C(=O)N[C@@H](CCCCN)C(=O)N[C@@H](CC(=O)O)C(=O)O)C(C)C [CBP1495, reference compound] (H-CPKESCNLFVLKD-OH; N-terminus and C-terminus assumed)	190942.7 RU	10600 M⁻¹ s⁻¹	0.624 s⁻¹	–	–	–	–	–	–	–	–	–	–	binding to type I collagen (type I collagen): can bind to type I collagen with strong affinity
CC(C)C[C@H](NC(=O)[C@H](CC(N)=O)NC(=O)[C@H](CS)NC(=O)[C@H](CO)NC(=O)[C@H](CCC(=O)O)NC(=O)[C@H](CCCCN)NC(=O)[C@@H]1CCCN1C(=O)[C@@H](N)CS)C(=O)N[C@@H](Cc1ccccc1)C(=O)N[C@H](C(=O)N[C@@H](CC(C)C)C(=O)N[C@@H](CCCCN)C(=O)N[C@@H](CC(=O)O)C(=O)N[C@@H](CC(=O)O)C(=O)N[C@@H](CO)C(=O)N[C@@H](CO)C(=O)N[C@@H](CC(=O)O)C(=O)N[C@@H](CO)C(=O)N[C@@H](CO)C(=O)N[C@@H](CC(=O)O)C(=O)N[C@@H](CO)C(=O)N[C@@H](CO)C(=O)O)C(C)C [MDP-3DSS] (H-CPKESCNLFVLKDDSSDSSDSS-OH; N-terminus and C-terminus assumed)	65526.7 RU	30800 M⁻¹ s⁻¹	0.58 s⁻¹	aggregated particles arranged in loose chains	uniform and dense electron distribution, with significantly increased electron density, indicating a highly mineralized structure	002,112,401,122	highly concentrated along the fiber axis, with a minimal presence of these ions outside the fiber	evident fiber mineralization	increased significantly	significantly reduced	7 μm	dense mineral growth was observed on the surface and inside the dentinal tubules	–	calcium ion adsorption by collagen membrane, MDP-3DSS vs MDP-a (collagen membrane [3]): promoted the adsorption of calcium ions by collagen more effectively than MDP-a; residual mineral content (TGA) (collagen membrane [4]): highest residual mineral content; plugging rate of dentinal tubules, MDP-3DSS vs MDP-a ([5]; artificial saliva 2 w, n = 9, p = 0.0019): greater plugging rate of dentinal tubules; elastic modulus and microhardness relative to sound dentin [6]: closer to those of sound dentin group
CC(C)C[C@H](NC(=O)[C@H](Cc1c[nH]c2ccccc12)NC(=O)[C@H](CS)NC(=O)[C@H](CO)NC(=O)[C@H](Cc1c[nH]c2ccccc12)NC(=O)[C@H](Cc1c[nH]c2ccccc12)NC(=O)[C@H](CC(=O)O)NC(=O)[C@@H](N)CS)C(=O)N[C@@H](CC(=O)O)C(=O)N[C@H](C(=O)N[C@@H](CC(C)C)C(=O)N[C@@H](CCCCN)C(=O)N[C@@H](CC(=O)O)C(=O)O)C(C)C [MDP-a] (H-CDWWSCWLDVLKD-OH; N-terminus and C-terminus assumed)	53152.0 RU	32900 M⁻¹ s⁻¹	0.594 s⁻¹	uneven, dense, spherical aggregated particles	increase in electron density, the distribution along the collagen fiber was notably uneven, with a substantial amount of electrons present outside the fiber	002,300	more scattered along the fiber axis	evident fiber mineralization	increased significantly	significantly reduced	7 μm	dense mineral growth was observed on the surface and inside the dentinal tubules	–	–
B1	–	–	–	–	–	–	–	–	–	–	–	–	18.9 µM	–
B2	–	–	–	–	–	–	–	–	–	–	–	–	59 µM	–
B3	–	–	–	–	–	–	–	–	–	–	–	–	18 µM	–
